# Screening results deposited in PubChem by several laboratories.
# Hits are enriched below; roughly 2.8% of the tested compounds scored in any of these assays.
# HCT116 PTEN-null: PTEN-deleted cell growth suppression. AID 827. viability, % at 10 µM. 1.2% of 140,000 active. HCT116 PTEN-null viability, CellTiter-Glo, 60 h; stronger effect = lower value;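 active = viability at or below a set limit, 4 SD under the median of all tested compounds, cut at about 3.7% in these data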;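 note: PTEN knockout HCT116 line with beta catenin targeted HCT116 as companion control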
# HCT116 bCat-KO: beta-catenin-lacking colon tumor cell growth suppression. 1.5% of 140,000 active. viability, % at 10 µM. HCT116 beta-catenin knockout viability, CellTiter-Glo, 60 h; stronger effect = lower value. AID 818;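 active = viability at or under a set limit, the compound median less 4 SD, cut at about 6% in these data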;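 note: 0% = Hyamine 1622 control at 20 µM and 100% = untreated cell control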
# SDO1 yeast rescue: restores growth of sdo1-depleted yeast. 0.21% of 140,000 active. S. cerevisiae sdo1-depleted JHY4D growth rescue, OD600 30 h; stronger effect = higher value; pdr5 snq2 efflux-pump mutant strain. z-score at 10 µM. AID 817;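 active = z-score above 3 at both the 24 hr and the 30 hr optical density reads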;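 note: z-score against mean and SD of all compound wells on the same plate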
# Yeast life ext: extends the lifespan of yeast; S. cerevisiae growth with nicotinamide, OD615; deaD strain in restrictive glucose medium; inhibition of the nicotinamide effect, % at 10 µM; 0.68% of 130,000 active; AID 775;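 active = inhibition above a set limit, placed 3 SD over the median of all compounds, cut at about 26% in these data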;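 note: 0% = nicotinamide-treated wells and 100% = cells grown without nicotinamide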
#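 System: Modified budding yeast, DeaD strain | Buffer or medium: Restrictive glucose medium | Also added: 1.5 mM nicotinamide | Doses: 10 µM single point, 0.25% DMSO | Schedule: 48 h compound exposure at 30 °C, humidified | Detection: Absorbance at 615 nm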
# Yeast growth inh: chemicals that inhibit yeast BB579 growth in restrictive medium (lifespan-shortening candidates); S. cerevisiae BB579 growth, OD615, 48 h; inhibition, % at 10 µM; 0.51% of 140,000 active;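 active = inhibition above a set limit, 3 SD over the mean compound inhibition, cut at about 44% in these data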
#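 System: Saccharomyces cerevisiae DeaD strain BB579, replicative lifespan model yeast. Buffer or medium: restrictive glucose-based CSMM-D medium. Doses: one dose, 10 µM compound with 0.25% DMSO. Timing: 4 h preincubation and 48 h exposure at 30 °C. Detection: turbidity as optical density at 615 nm. Benchmarks: amphotericin B 10 µg/mL, positive.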
# An asterisk follows results filed as active; . = not tested or not shown; [ ] = another dose, or the depositor's remark.
SMILES,HCT116 PTEN-null,HCT116 bCat-KO,SDO1 yeast rescue,Yeast life ext,Yeast growth inh
COc1ccc(-c2coc3c(CN4CCCCC4)c(O)c(CN4CCCCC4)c(O)c3c2=O)cc1,1.6*,1.4*,0.2,-11.6,-44.2
N#Cc1c(Nc2ccccc2)sc(C(=O)C2CC2)c1N,98.1,89.0,-0.41,4.1,-25.1
CC1=C(C(=O)Nc2cccc(F)c2)C(c2ccsc2)C2=C(CC(C)(C)CC2=O)N1 (stereo not drawn),13.0,15.5,-0.6,6.4,-11.2
Cc1ccc(-n2sc3ccccc3c2=O)cc1,1.1*,1.4*,-2.19,25.9,9.0
Cc1cc(C)nc(N/N=C/C2=C(N3CCOCC3)C(=C\c3ccc(Cl)cc3)/CC2)n1,43.8,36.3,-1.61,-2.5,51.7*
CC(=O)c1c(C)nc(-c2ccc(Cl)cc2)nc1NC(=O)C(C)C,92.5,87.2,0.68,-15.9,-22.9
Nc1cccc2c1C(=O)N(C(=O)c1ccc(Cl)c(S(=O)(=O)N3CCCCCC3)c1)C2=O,99.5,89.3,-0.3,75.4*,-48.2
OC1(c2cccc(C(F)(F)F)c2)CCN(c2ncnc3c2[nH]c2ccccc23)CC1,1.3*,1.2*,-0.73[7.6 µM],-15.4,-4.7
CC(NC(=O)Cn1ncc(Cl)c(Cl)c1=O)C12CC3CC(CC(C3)C1)C2 (stereo not drawn),1.4*,1.2*,-0.62,8.4,-23.1
CC1=NN(Cc2ccccc2)C(=O)C1C(c1ccc(Cl)cc1)C(C#N)C#N (stereo not drawn),98.5,101.6,-0.37,40.8*,-27.0
Cc1cccc(Nc2nc(NCc3ccco3)c3ccccc3n2)c1,1.8*,1.8*,-0.39,-0.4,-42.0
CCOC(=O)c1ccc(CNCc2ccc(Br)cc2)cc1,93.3,95.6,-0.53,6.5,-4.2
COc1ccc(C)cc1S(=O)(=O)N1CCC(C(=O)NCCc2ccccc2)CC1,92.2,89.8,-0.02,27.9*,8.5
CCOC(=O)c1ccc(N2C(=O)C3C(/C=C/c4ccccc4)OC4(C(=O)c5ccccc5C4=O)C3C2=O)cc1 (stereo not drawn),92.5,82.1,1.68,-2.9,-22.2
Cc1cccc(NC(=O)C2CC(=O)n3cnnc3S2)c1 (stereo not drawn),106.5,103.1,-0.73,-4.4,-3.5
O=C(CCl)N(c1ccccc1)c1c[nH]c2ccccc12,1.3*,1.9*,-1.35,-6.3,-13.8
CC(=O)Nc1nc(C)c(Oc2ccccc2)c(=O)[nH]1,102.0,99.1,1.07,81.4*,-40.0
CCOC(=O)c1ccc(NC(=O)Cn2ncc(Cl)c(Cl)c2=O)cc1,1.8*,1.7*,-1.25,0.5,32.7
CCSc1nc2ccccc2n1C(=O)/C=C\c1ccc(OC)c(OC)c1,5.6,1.7*,-0.61,-17.8,-8.9
CCn1c(=O)cc(C(=O)OC)sc1=Nc1ccc(F)c(F)c1,2.0*,2.2*,-1.82,13.1,-56.3
CC(C)(C)c1ccc(OCC(=O)N/N=C/c2cc(Br)ccc2OC(=O)c2ccco2)cc1,4.8,4.8*,-1.57,-12.4,-13.7
Cc1ccc(C(=O)N/C(=C/c2ccc(-c3cc(C(F)(F)F)ccc3Cl)o2)C(=O)NCc2cccnc2)cc1,60.8,62.8,-0.85,-4.5,-14.5
CCOC(=O)c1[nH]c(C)c(C(=O)C(C)C)c1C,100.8,111.0,0.5,-12.4,-22.8
N=C1C(c2nc3ccccc3[nH]2)=C(O)CN1NC(=O)COc1cccc(F)c1,93.9,101.5,1.3,0.6,-37.1
CCOC(=O)C1CCN(C(=O)c2c(C)oc3c2C(=O)c2ccccc2C3=O)CC1,0.7*,1.1*,-1.12,1.1,30.7
SMILES,HCT116 PTEN-null,HCT116 bCat-KO,SDO1 yeast rescue,Yeast life ext,Yeast growth inh
O=C(NCc1ccccc1)c1ccc(S(=O)(=O)N2CCCC2)cc1,111.8,96.1,0.64,2.0,-17.2
COCCN1CC(=O)N(c2cccc(C)c2C)C(c2ccc(Cl)cc2)C1=O (stereo not drawn),93.5,104.3,0.5,-4.5,-44.9
CCCn1c(N2CCN(CC(=O)c3c[nH]c4ccccc34)CC2)nc2c1c(=O)[nH]c(=O)n2C,104.1,91.6,0.86,-7.8,-43.7
CCSc1nc(-c2ccccc2)c2cc(Cl)ccc2n1,84.8,84.2,-0.9,1.7,-54.1
O/N=C/c1ccc(OCc2ccccc2)c(Br)c1,99.2,96.6,-2.12,-11.5,44.7*
Nc1ccc(Br)c2c1C(=O)c1ccccc1C2=O,86.9,92.8,-2.05,-24.9,16.9
CCc1ccc(-c2csc(NC(=O)COC(=O)CCc3nc4ccccc4s3)n2)cc1,92.0,84.2,-0.06,0.2,-20.4
Cc1cccc(NC(=O)c2c(O)c3cccc4c3n(c2=O)CCC4)n1,97.8,92.4,0.22,74.1*,-72.5
O=C(Nc1ccc(Cl)cc1)NC1CCCCC1Cc1ccco1 (stereo not drawn),53.4,60.7,-1.78,-12.5,8.2
c1ccc(-c2cccc(-c3ccccn3)n2)nc1,16.6,15.4,-0.05,-28.6,99.2*
COc1ccc(-n2cc3c(-c4cccc(Br)c4)nnc(C)c3n2)cc1,73.0,71.9,-0.66,-2.9,-16.8
Cc1sc(/C=C2\C(=O)ON=C2c2ccccc2)cc1Br,93.6,66.4,-0.71,0.6,-42.4
CCCc1cc(C(=O)OC)c(NC(=O)c2cc(C)on2)s1,84.2,84.9,-1.24,.,-22.7
C=CCN1C(C(=O)c2ccccc2)=C(OC(=O)COc2ccccc2)c2ccccc2S1(=O)=O,53.9,52.8,-0.19,-1.6,90.2*
Clc1ccc2[nH]c3c(NCCCN4CCOCC4)ncnc3c2c1,5.2,5.0*,0.11,-32.7,-1.7
Cc1ccc2c(c1)[nH]c1c(N3CCN(Cc4ccccc4)CC3)ncnc12,9.1,7.0,-1.01,-14.4,-79.1
C/C(=N\NC(=O)CCC(=O)Nc1ccccc1)c1cccs1,98.6,88.8,0.51,1.0,-49.1
CCSc1nnnn1-c1ccccc1,95.8,92.5,0.09,-20.7,-11.4
CCCCNC(=O)c1cccc2c(=O)c(C)c(-c3ccccc3)oc12,56.2,68.7,-1.27,-0.2,-7.8
CC(C)(/C=N/NC(=O)CSCc1ccccc1Cl)CCC#N,89.9,82.2,1.02,2.9,-31.6
CCN(CC)c1ccc(/C=N/Nc2nc3ccccc3[nH]2)cc1,1.6*,2.8*,-1.35,-2.4,-27.6
COc1cccc(-c2cc(C(=O)NCCCn3ccnc3)c3ccccc3n2)c1,91.5,93.5,0.88,1.7,-7.0
CCOc1c(Cl)cnn(-c2ccc(C)cc2)c1=O,83.6,72.6,0.58,-0.6,-15.4
O=[N+]([O-])c1ccc(O)c(/C=N/Nc2ccccn2)c1,12.7,11.7,-1.72,-9.4,99.5*
O=C(Oc1ccc2ccccc2c1)c1ccco1,97.1,95.6,0.05,-11.4,-53.5
CCN(CCCn1c(SCC#N)nc2ccccc2c1=O)c1ccccc1,56.3,55.0,-1.41,-3.6,-33.1
O=C(COC(=O)C12CC3CC(CC(C3)C1)C2)NCCc1ccccc1,97.2,99.0,0.12,5.1,2.1
Nc1cccc2c1C(=O)N(C(=O)c1cccc(S(=O)(=O)N3CCCCCC3)c1)C2=O,105.3,92.6,2.02,28.0,-25.1
